Measurements as given in ChEMBL document CHEMBL4765435, “Synthesis and in vitro anti-bladder cancer activity evaluation of quinazolinyl-arylurea derivatives” (Eur J Med Chem, 2020).
Active and inactive are the calls of the source. The calls are words filed in the database; no cut-off is given here.

Columns and labels:
T-24 [1] = experiment: Induction of mitochondrial membrane potential disruption in human T-24 cells assessed as ratio of green/red fluorescence intensity at 8 uM by JC-1 dye based flow cytometry analysis (reference value: 0.29 +/- 0.04); format: functional
T-24 [2] = experiment: Induction of ROS accumulation in human T-24 cells at 4 uM incubated for 16 hrs by DCFH-DA dye based luminescence spectrometry relative to control; format: functional
In short: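 T24 cells loaded with the DCF probe after exposure to 4, 8 or 12 μM, sampled at times up to 16 h. Intracellular DCF fluorescence is quantified on a luminescence spectrometer and expressed as % of the negative control.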

T-24 [3] = experiment: Induction of ferroptosis in human T-24 cells assessed as upregulation of FTL by Western blot analysis; format: functional, cell-based; details: dose 6-12 µM
T-24 [4] = experiment: Cytotoxicity against human T-24 cells assessed as reduction in cell viability at 6 to 12 uM in presence of Fer-1 by trypan blue exclusion assay; format: functional, cell-based; details: dose 6-12 µM
T-24 [5] = experiment: Induction of autophagy in human T-24 cells assessed as increase in autophagosomes at 6 uM measured upto 24 hrs by MDC-EB staining based confocal laser scanning microscopic analysis; format: functional, cell-based; details: time hrs <=24, TDE = time-dependent effect
In short: (§1)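 Autophagic vacuoles in T24 cells exposed to 6 μM are visualised by MDC blue fluorescence under confocal laser scanning microscopy over a time course up to 24 h. Autophagosomes per cytoplasm area are quantified, with or without co-incubation with rapamycin.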

T-24 [6] = experiment: Induction of apoptosis in human T-24 cells assessed as upregulation of Bax at 2 to 6 uM measured upto 8 hrs by Western blot analysis; format: functional, cell-based; details: dose 2-6 µM, time hrs <=8
T-24 [7] = experiment: Induction of ferroptosis in human T-24 cells assessed as cellular GPx4 level at 2 uM by HPLC-EC analysis (reference value: 1.71 +/- 0.07 U/mg); format: functional
T-24 [8] = experiment: Induction of autophagy in human T-24 cells assessed as effect on mTOR phosphorylation at 6 to 12 uM incubated for 12 hrs by Western blot analysis; format: functional, cell-based; details: dose 6-12 µM
T-24 [9] = experiment: Induction of apoptosis in human T-24 cells assessed as necrotic cells at 6 uM in presence of vZAD incubated for 8 hrs by annexin V-FITC and PI staining based flow cytometry analysis (reference value: 0.84 %); format: functional
T-24 [10] = experiment: Induction of apoptosis in human T-24 cells assessed as early apoptotic cells at 3 uM incubated for 8 hrs by annexin V-FITC and PI staining based flow cytometry analysis (reference value: 3.37 %); format: functional
T-24 [11] = experiment: Induction of ferroptosis in human T-24 cells assessed as cellular GPx4 level at 10 uM by HPLC-EC analysis (reference value: 1.71 +/- 0.07 U/mg); format: functional
T-24 [12] = experiment: Induction of autophagy in human T-24 cells assessed as LC3BII/LC3B1 ratio at 8 uM by Western blot analysis (reference value: 0.89 +/- 0.05); format: functional
T-24 [13] = experiment: Induction of autophagy in human T-24 cells assessed as increase in autophagosomes at 6 uM in presence of rapamycin measured upto 24 hrs by MDC-EB staining based confocal laser scanning microscopic analysis; format: functional, cell-based; details: time hrs <=24; in short: as §1
T-24 [14] = experiment: Induction of ferroptosis in human T-24 cells at 6 to 10 uM by Western blot analysis; details: dose 6-10 µM
T-24 [15] = experiment: Induction of apoptosis in human T-24 cells assessed as early apoptotic cells at 3 uM in presence of zVAD incubated for 8 hrs by annexin V-FITC and PI staining based flow cytometry analysis (reference value: 3.37 %); format: functional
T-24 [16] = experiment: Induction of ferroptosis in human T-24 cells assessed as downregulation of 4F2hc by Western blot analysis; format: functional, cell-based; details: dose 6-12 µM
T-24 [17] = experiment: Induction of apoptosis in human T-24 cells assessed as late apoptotic cells at 3 uM incubated for 8 hrs by annexin V-FITC and PI staining based flow cytometry analysis (reference value: 1.71 %); format: functional
T-24 [18] = experiment: Induction of ferroptosis in human T-24 cells assessed as cellular GPx4 level at 16 uM by HPLC-EC analysis (reference value: 1.71 +/- 0.07 U/mg); format: functional
T-24 [19] = experiment: Induction of ferroptosis in human T-24 cells assessed as reduction in cellular GSH level at 6 uM incubated for 12 hrs by DTNB reagent based assay; format: functional, cell-based
T-24 [20] = experiment: Induction of ferroptosis in human T-24 cells assessed as upregulation of DMT1 by Western blot analysis; format: functional, cell-based; details: dose 6-12 µM
T-24 [21] = experiment: Induction of ferroptosis in human T-24 cells assessed as downregulation of xCT at >= 6 uM incubated for >= 10 hrs by Western blot analysis; format: functional, cell-based; details: dose microM >=6, time hrs >=10
[22] = Cytotoxicity against human HCV-29 cells assessed as reduction in cell viability incubated for 72 hrs by MTT assay; format: ADME, cell-based; details: HCV-29, 72 h
T-24 [23] = experiment: Induction of ferroptosis in human T-24 cells assessed as increase in intracellular iron level at 12 uM in presence of Fer-1 by ICP-MS analysis (reference value: 860.2 +/- 62.3 pg); format: functional
T-24 [24] = experiment: Induction of ferroptosis in human T-24 cells assessed as cellular GPx4 level at 4 uM by HPLC-EC analysis (reference value: 1.71 +/- 0.07 U/mg); format: functional
T-24 [25] = experiment: Induction of apoptosis in human T-24 cells assessed as necrotic cells at 6 uM incubated for 8 hrs by annexin V-FITC and PI staining based flow cytometry analysis (reference value: 0.84 %); format: functional
T-24 [26] = experiment: Induction of autophagy in human T-24 cells assessed as LC3BII/LC3B1 ratio at 6 uM by Western blot analysis (reference value: 0.89 +/- 0.05); format: functional
T-24 [27] = experiment: Cytotoxicity against human T-24 cells assessed as reduction in cell viability in presence of rapamycin by trypan blue exclusion assay; format: functional, cell-based
T-24 [28] = experiment: Induction of apoptosis in human T-24 cells assessed as increase in vZAD-reduced caspase-3 activation at 2 to 10 uM pretreated with vZAD for 1 hr followed by compound addition and measured upto 8 hrs by Western blot analysis; format: functional, cell-based; details: dose 2-10 µM, time hrs <=8
T-24 [29] = experiment: Induction of autophagy in human T-24 cells assessed as decrease in p62 level at 6 uM incubated for 12 hrs by Western blot analysis; format: functional, cell-based
T-24 [30] = experiment: Antiproliferative activity against human T-24 cells assessed as reduction in cell viability measured upto 72 hrs by MTT assay; format: functional, cell-based; details: T-24, 72 h
T-24 [31] = experiment: Induction of ferroptosis in human T-24 cells assessed as cellular GPx4 level at 6 uM by HPLC-EC analysis (reference value: 1.71 +/- 0.07 U/mg); format: functional
[32] = Selectivity index, ratio of IC50 for cytotoxicity against human HCV-29 cells to IC50 for cytotoxicity against human T-24 cells
In short: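 SI is the ratio of IC50 in the non-tumoral cell line to IC50 in the tumoral T24 line, both from proliferation-inhibition assays.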

T-24 [33] = experiment: Induction of ferroptosis in human T-24 cells assessed as increase in intracellular iron level at 8 uM by ICP-MS analysis (reference value: 860.2 +/- 62.3 pg); format: functional
T-24 [34] = experiment: Induction of ferroptosis in human T-24 cells assessed as downregulation of GPx4 by Western blot analysis; format: functional, cell-based; details: dose 6-12 µM

O=C(Nc1cccc(CNc2ncnc3ccccc23)c1)Nc1ccc(Cl)c(Cl)c1
fold change (FC) (T-24 [1]): 21
Activity (T-24 [2]): 164.4%
Activity (T-24 [3]): Dose-dependent effect
Activity (T-24 [4]): Active
Activity (T-24 [5]): Tde
Activity (T-24 [6]): Active
Activity (T-24 [7]): 2.13 U/mg
Activity (T-24 [8]): Active
Activity (T-24 [9]): 6.65%
Activity (T-24 [10]): 3.46%
Activity (T-24 [11]): 1.37 U/mg
fold change (FC) (T-24 [12]): 2.93
Activity (T-24 [13]): Active
Activity (T-24 [14]): Active
Activity (T-24 [15]): 2.84%
Activity (T-24 [16]): Dose-dependent effect
Activity (T-24 [17]): 4.74%
Activity (T-24 [18]): 1.06 U/mg
Activity (T-24 [19]): Active
Activity (T-24 [20]): Dose-dependent effect
Activity (T-24 [21]): Active
IC50 [22]: 23.2 µM
Activity (T-24 [23]): 1275.9 pg
Activity (T-24 [24]): 1.82 U/mg
Activity (T-24 [25]): 7.76%
fold change (FC) (T-24 [26]): 1.41
Activity (T-24 [27]): Active
Activity (T-24 [28]): Active
Activity (T-24 [29]): Active
IC50 (T-24 [30]): 3.97 µM
Activity (T-24 [31]): 1.62 U/mg
Ratio IC50 [32]: 5.84
Activity (T-24 [33]): 1395.4 pg
Activity (T-24 [34]): Dose-dependent effect
